Converted amounts (≈) assume the structure as drawn.
How the values were obtained:
SNB-75 = assay: Growth inhibition of human SNB75 cells after 48 hrs by sulforhodamine B assay; assay type: functional; settings: SNB-75, 48 h
How it was run: (§1)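 Cells in RPMI 1640 with 5% FBS, plated at 5,000–40,000/well and grown 24 h. Time-zero plates fixed with TCA. Five drug concentrations, 48 h at 37 °C, 5% CO₂. Fixation with TCA (10% final for adherent lines; 16% final for suspension lines), staining with 0.4% SRB, reading at 515 nm. GI50 is the concentration giving a 50% reduction in net protein increase relative to time zero.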

A549 = assay: Growth inhibition of human A549 cells after 48 hrs by sulforhodamine B assay; assay type: functional; settings: A549, 48 h; how it was run: as §1
SR = assay: Growth inhibition of human SR cells after 48 hrs by sulforhodamine B assay; assay type: functional; how it was run: as §1
SF-539 = assay: Growth inhibition of human SF539 cells after 48 hrs by sulforhodamine B assay; assay type: functional; settings: SF-539, 48 h; how it was run: as §1
MCF7 = assay: Growth inhibition of human MCF7 cells after 48 hrs by sulforhodamine B assay; assay type: functional; settings: MCF7, 48 h; how it was run: as §1
MDA-MB-435 = assay: Growth inhibition of human MDA-MB-435 cells after 48 hrs by sulforhodamine B assay; assay type: functional; settings: MDA-MB-435, 48 h; how it was run: as §1
BT-549 = assay: Growth inhibition of human BT549 cells after 48 hrs by sulforhodamine B assay; assay type: functional; settings: BT-549, 48 h; how it was run: as §1
HCT-15 = assay: Growth inhibition of human HCT15 cells after 48 hrs by sulforhodamine B assay; assay type: functional; settings: HCT-15, 48 h; how it was run: as §1
[1] = Growth inhibition of human NCI-ADR-RES cells after 48 hrs by sulforhodamine B assay; assay type: functional; how it was run: as §1
CAKI-1 = assay: Growth inhibition of human CAKI-1 cells after 48 hrs by sulforhodamine B assay; assay type: functional; settings: CAKI-1, 48 h; how it was run: as §1
[2] = Antibacterial activity against Bacillus subtilis JH642 containing trpC2 pheA1 assessed as growth inhibition after 16 hrs by broth dilution method; assay type: functional, Bacillus subtilis subsp. subtilis str. JH642
How it was run: (§2)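 Strains grown overnight in LB, diluted 10-fold, shaken at 37 °C for 45 min–1 h (~10⁸ CFU/mL), then diluted ~1000-fold to ~10⁵ CFU/mL. Broth dilution in LB: 20 mM DMSO stocks, 1:2 serial dilutions giving seven concentrations, inoculum added 1:1. OD600 read with shaking.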

NCI-H460 [3] = assay: Cytotoxicity against human NCI-H460 cells assessed as inhibition of cell viability by MTT assay; assay type: functional, cell-based
How it was run: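 NCI-H460 cells in RPMI 1640 with 10% FBS and 2 mM glutamine at 37 °C, 5% CO₂. Seeded at 10,000 cells/well for 12 h, then dosed in 1% FBS medium (DMSO below 0.1% final). MTT (10 µL of 5 mg/mL) for 4 h, formazan dissolved in DMSO for 45 min, absorbance at 562 nm. Triplicate wells, at least three runs (N = 9).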

A498 = assay: Growth inhibition of human A498 cells after 48 hrs by sulforhodamine B assay; assay type: functional; settings: A498, 48 h; how it was run: as §1
NCI-H460 [4] = assay: Growth inhibition of human NCI-H460 cells after 48 hrs by sulforhodamine B assay; assay type: functional; settings: NCI-H460, 48 h; how it was run: as §1
OVCAR-3 = assay: Growth inhibition of human OVCAR3 cells after 48 hrs by sulforhodamine B assay; assay type: functional; settings: OVCAR-3, 48 h; how it was run: as §1
HT-29 = assay: Growth inhibition of human HT-29 cells after 48 hrs by sulforhodamine B assay; assay type: functional; settings: HT-29, 48 h; how it was run: as §1
Escherichia coli [5] = assay: Antibacterial activity against Escherichia coli K-12 MG1655 assessed as growth inhibition after 16 hrs by broth dilution method; assay type: functional; settings: K-12 substr. MG1655, 16 h; how it was run: as §2
DU-145 = assay: Growth inhibition of human DU145 cells after 48 hrs by sulforhodamine B assay; assay type: functional; settings: DU-145, 48 h; how it was run: as §1
Escherichia coli [6] = assay: Antibacterial activity against Escherichia coli K-12 BAS901 harboring genetically modified imp-4213, zab4292::Tn5 assessed as growth inhibition after 16 hrs by broth dilution method; assay type: functional; settings: K-12 BAS901, 16 h
How it was run: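 Kanamycin-resistant strain grown overnight in LB with kanamycin 50 µg/mL, diluted 10-fold, then shaken at 37 °C for 45 min–1 h (~10⁸ CFU/mL). Diluted ~1000-fold to 10⁵ CFU/mL in LB. DMSO stocks (20 mM) prepared as 4X working solutions in LB. Seven 1:2 serial dilutions mixed with equal-volume inoculum. OD600 read with shaking.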

PC-3 = assay: Growth inhibition of human PC3 cells after 48 hrs by sulforhodamine B assay; assay type: functional; settings: PC-3, 48 h; how it was run: as §1
RPMI-8226 = assay: Growth inhibition of human RPMI8226 cells after 48 hrs by sulforhodamine B assay; assay type: functional; settings: RPMI-8226, 48 h; how it was run: as §1
SK-MEL-5 = assay: Growth inhibition of human SK-MEL-5 cells after 48 hrs by sulforhodamine B assay; assay type: functional; settings: SK-MEL-5, 48 h; how it was run: as §1

| SMILES | GI50 (SNB-75) [nM] | GI50 (A549) [nM] | GI50 (SR) [nM] | GI50 (SF-539) [µM] | GI50 (MCF7) [nM] | GI50 (MDA-MB-435) [nM] | GI50 (BT-549) [µM] | GI50 (HCT-15) [µM] | GI50 [1] [µM] | GI50 (CAKI-1) [µM] | MIC [2] [µM] | IC50 (NCI-H460 [3]) [µM] | GI50 (A498) [µM] | GI50 (NCI-H460 [4]) [nM] | GI50 (OVCAR-3) [nM] | GI50 (HT-29) [nM] | MIC (Escherichia coli [5]) [µM] | GI50 (DU-145) [nM] | MIC (Escherichia coli [6]) [µM] | GI50 (PC-3) [nM] | also measured |
| --- | --- | --- | --- | --- | --- | --- | --- | --- | --- | --- | --- | --- | --- | --- | --- | --- | --- | --- | --- | --- | --- |
| CCCCCCCCCCCCO[C@@H]1O[C@@H](C)[C@H](O[C@@H]2O[C@@H](C)[C@H](OC(C)=O)[C@@H](O[C@@H]3O[C@@H](C)[C@H](O)[C@@H](OC(C)=O)[C@H]3OC(C)=O)[C@H]2O)[C@@H](O)[C@H]1O | 900 | 2080 | 1200 | 3.1 | 1620 | 1490 | 4.54 | 7.38 | 7.92 | 6.57 | 8 (≈ 6.01 µg/mL) | 12.5 | 5.13 | 1540 | 1490 | 1210 | > 64 | 2480 | 32 (≈ 24 µg/mL) | 890 | GI50 (RPMI-8226): 1000 nM; GI50 (SK-MEL-5): 1230 nM |
| CCCCCCCCCCCCO[C@@H]1O[C@@H](C)[C@H](O[C@@H]2O[C@@H](C)[C@H](OC(C)=O)[C@@H](O[C@@H]3O[C@@H](C)[C@H](OC(C)=O)[C@@H](O[C@@H]4O[C@@H](C)[C@H](OC(C)=O)[C@@H](O)[C@H]4OC(C)=O)[C@H]3OC(C)=O)[C@H]2O)[C@@H](O)[C@H]1O | 500 | 1180 | 860 | 0.83 | 870 | 830 | 0.94 | 1.01 | 3.38 | 1.42 | 4 (≈ 3.92 µg/mL) | 7.5 | 0.73 | 940 | 770 | 970 | > 64 | 800 | > 64 | 820 | GI50 (RPMI-8226): 960 nM; GI50 (SK-MEL-5): 740 nM |
| CCCCCCCCCCCCO[C@@H]1O[C@@H](C)[C@H](O[C@@H]2O[C@@H](C)[C@H](OC(C)=O)[C@@H](O[C@@H]3O[C@@H](C)[C@H](OC(C)=O)[C@@H](O)[C@H]3OC(C)=O)[C@H]2O)[C@@H](O)[C@H]1O | 3420 | 6690 | 3200 | 7.11 | 4840 | 7680 | 7.9 | 8.39 | 9.29 | 8.78 | 32 (≈ 24 µg/mL) | 90.9 | 6.73 | 6320 | 5910 | 4350 | > 64 | 7940 | > 64 | 2370 | GI50 (RPMI-8226): 4120 nM; GI50 (SK-MEL-5): 6210 nM |
| CCCCCCCCCCCCO[C@@H]1O[C@@H](C)[C@H](O[C@@H]2O[C@@H](C)[C@H](OC(C)=O)[C@@H](O[C@@H]3O[C@@H](C)[C@H](OC(C)=O)[C@@H](O[C@@H]4O[C@@H](C)[C@H](O)[C@@H](O)[C@H]4OC(C)=O)[C@H]3OC(C)=O)[C@H]2O)[C@@H](O)[C@H]1O | 2180 | 8180 | 3830 | 7.17 | 5290 | 7250 | 8.39 | 8.33 | 8.9 | 9.24 | 8 (≈ 7.51 µg/mL) | 12.8 | 5.64 | 8430 | 6070 | 8130 | > 64 | 7470 | > 64 | 6550 | GI50 (RPMI-8226): 2840 nM; GI50 (SK-MEL-5): 6270 nM |
| CCCCCCCCCCCCO[C@@H]1O[C@@H](C)[C@H](O[C@@H]2O[C@@H](C)[C@H](OC(C)=O)[C@@H](O[C@@H]3O[C@@H](C)[C@H](O)[C@@H](O[C@@H]4O[C@@H](C)[C@H](OC(C)=O)[C@@H](OC(C)=O)[C@H]4OC(C)=O)[C@H]3OC(C)=O)[C@H]2O)[C@@H](O)[C@H]1O | 620 | 970 | 850 | 0.91 | 940 | 840 | 0.88 | 1.52 | 2.24 | 0.6 | > 64 | 9.8 | 0.02 | 960 | 800 | 910 | > 64 | 790 | > 64 | 750 | GI50 (RPMI-8226): 920 nM; GI50 (SK-MEL-5): 820 nM |
| CCCCCCCCCCCCO[C@@H]1O[C@@H](C)[C@H](O[C@@H]2O[C@@H](C)[C@H](OC(C)=O)[C@@H](O[C@@H]3O[C@@H](C)[C@H](OC(C)=O)[C@@H](O[C@@H]4O[C@@H](C)[C@H](OC(C)=O)[C@@H](O)[C@H]4O)[C@H]3OC(C)=O)[C@H]2O)[C@@H](O)[C@H]1O | 1360 | 9470 | 1450 | 4.7 | 1740 | 6000 | 8.46 | 7.54 | 9.15 | 8.45 | 4 (≈ 3.76 µg/mL) | 9.1 | 7.57 | 7580 | 4840 | 8020 | > 64 | 7920 | > 64 | 5300 | GI50 (RPMI-8226): 1860 nM; GI50 (SK-MEL-5): 1760 nM |
| CCCCCCCCCCCCO[C@@H]1O[C@@H](C)[C@H](O[C@@H]2O[C@@H](C)[C@H](OC(C)=O)[C@@H](O[C@@H]3O[C@@H](C)[C@H](OC(C)=O)[C@@H](O[C@@H]4O[C@@H](C)[C@H](OC(C)=O)[C@@H](OC(C)=O)[C@H]4OC(C)=O)[C@H]3OC(C)=O)[C@H]2O)[C@@H](O)[C@H]1O | 540 | 800 | 920 | 0.8 | 890 | 880 | 1.05 | 0.82 | 0.92 | 0.86 | > 64 | 16.4 | 0.67 | 930 | 840 | 910 | > 64 | 800 | > 64 | 710 | GI50 (RPMI-8226): 1040 nM; GI50 (SK-MEL-5): 760 nM |
